≈ marks a conversion by molar mass, not a printed value.
Legend:
Bacillus anthracis [1] = assay: Antimicrobial activity against Bacillus anthracis infected mouse spore inhalation anthrax model assessed as bacterial load per gram of lung tissue at 30 mg/kg, ip every 12 hrs for 14 days treated 36 hrs postinfection; type: functional; conditions: route intraperitoneal
Bacillus anthracis [2] = assay: animal or person; conditions: in Mus musculus, ip
Bacillus anthracis [3] = assay: animal or person; conditions: in Mus musculus, ip; remark: listed apart in the source
Bacillus anthracis [4] = assay: animal or person; conditions: in Mus musculus, ip; remark: listed apart in the source
Bacillus cereus [5] = assay: Antimicrobial activity against Bacillus cereus ATCC 4342 selected after 20 daily cycles of drug selection followed by 5 days of nonselective growth by broth microdilution method; type: functional; conditions: ATCC 4342, 120 h
How it was run: (§1)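 B. cereus ATCC 4342 went through stepwise selection for 20 cycles in cation-adjusted Mueller-Hinton broth with doubling drug dilutions. Each cycle was seeded from the previous day's 0.5× MIC wells, in two independent rounds per drug. Selectants showing a fourfold or greater MIC rise were passaged 5 days without drug. Their MICs were then read alongside the parent strain. Oritavancin assays carried 0.002% polysorbate 80 throughout.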

Bacillus cereus [6] = assay: Ratio of MIC for Bacillus cereus ATCC 4342 selected after 20 daily cycles of drug selection followed by 5 days of nonselective growth to MIC for Bacillus cereus ATCC 4342; type: functional; how it was run: as §1
Bacillus anthracis [7] = assay: animal or person; conditions: in Mus musculus, iv
Bacillus anthracis [8] = assay: animal or person; conditions: in Mus musculus, ip; remark: listed apart in the source
Bacillus anthracis [9] = assay: Antimicrobial activity against Bacillus anthracis infected mouse spore inhalation anthrax model assessed as bacterial load per gram of lung tissue at 30 mg/kg, ip every 12 hrs for 14 days treated 48 hrs postinfection; type: functional; conditions: route intraperitoneal
Bacillus cereus [10] = assay: Antimicrobial activity against Bacillus cereus ATCC 4342 by broth microdilution method; type: functional; how it was run: as §1
Bacillus anthracis [11] = assay: Antimicrobial activity against Bacillus anthracis infected mouse spore inhalation anthrax model assessed as bacterial load per gram of lung tissue at 30 mg/kg, ip every 12 hrs for 14 days treated 24 hrs postinfection; type: functional; conditions: route intraperitoneal
Bacillus anthracis [12] = assay: Antimicrobial activity against Bacillus anthracis infected mouse spore inhalation anthrax model assessed as bacterial load per gram of lung tissue at 1 mg/kg, ip every 48 hrs for 14 days treated 24 hrs postinfection; type: functional; conditions: route intraperitoneal
Bacillus anthracis [13] = assay: Antimicrobial activity against Bacillus anthracis infected mouse spore inhalation anthrax model assessed as bacterial load per gram of lung tissue at 10 mg/kg, ip every 48 hrs for 14 days treated 24 hrs postinfection; type: functional; conditions: route intraperitoneal
Mus musculus [14] = organism: Mus musculus; conditions: in vivo, ip, 1.2 mg/kg
Bacillus anthracis [15] = assay: Antimicrobial activity against Bacillus anthracis infected mouse spore inhalation anthrax model assessed as bacterial load per gram of lung tissue at 10 mg/kg, ip every 48 hrs for 14 days treated 48 hrs postinfection; type: functional; conditions: route intraperitoneal
Bacillus anthracis [16] = assay: Antimicrobial activity against Bacillus anthracis infected mouse spore inhalation anthrax model assessed as survival rate at 50 mg/kg, iv administered as single dose treated 24 hrs postinfection; type: functional
Bacillus anthracis [17] = assay: Antimicrobial activity against Bacillus anthracis infected mouse spore inhalation anthrax model assessed as survival rate at 50 mg/kg, iv administered as single dose treated 14 days before infection measured on 22 days postinfection; type: functional
Mus musculus [18] = assay: fAUC (0.25 to 72 hrs) in Bacillus anthracis infected mouse spore inhalation anthrax model at 32 mg/kg, ip administered as single dose; type: ADME, organism-based; design: dose 32 mg/kg, route intraperitoneal; conditions: in vivo
Bacillus anthracis [19] = assay: Antimicrobial activity against Bacillus anthracis infected mouse spore inhalation anthrax model assessed as bacterial load per gram of lung tissue at 10 mg/kg, ip every 48 hrs for 14 days treated 36 hrs postinfection; type: functional; conditions: route intraperitoneal
Bacillus anthracis [20] = assay: Antimicrobial activity against Bacillus anthracis infected mouse spore inhalation anthrax model assessed as survival rate at 50 mg/kg, iv administered as single dose treated 28 days before infection measured on 22 days postinfection; type: functional
Bacillus anthracis [21] = assay: Antimicrobial activity against Bacillus anthracis infected mouse spore inhalation anthrax model assessed as survival rate at 50 mg/kg, iv administered as single dose treated 42 hrs postinfection; type: functional
Mus musculus [22] = assay: Free peak concentration in Bacillus anthracis infected mouse spore inhalation anthrax model at 32 mg/kg, iv administered as single dose; type: ADME, organism-based; design: dose 32 mg/kg, route intravenous; conditions: in vivo
Bacillus anthracis [23] = assay: Antimicrobial activity against Bacillus anthracis infected mouse spore inhalation anthrax model assessed as bacterial load per gram of lung tissue at 15 mg/kg, iv administered as single dose treated 24 hrs postinfection; type: functional
Mus musculus [24] = assay: Free peak concentration in Bacillus anthracis infected mouse spore inhalation anthrax model at 32 mg/kg, ip administered as single dose; type: ADME, organism-based; design: dose 32 mg/kg, route intraperitoneal; conditions: in vivo
Bacillus anthracis [25] = assay: Antimicrobial activity against Bacillus anthracis infected mouse spore inhalation anthrax model assessed as bacterial load per gram of lung tissue at 50 mg/kg, iv administered as single dose treated 28 days before infection; type: functional
Bacillus anthracis [26] = assay: Antimicrobial activity against Bacillus anthracis infected mouse spore inhalation anthrax model assessed as bacterial load per gram of lung tissue at 50 mg/kg, iv administered as single dose treated 14 days before infection; type: functional
Bacillus anthracis [27] = assay: Antimicrobial activity against Bacillus anthracis infected mouse spore inhalation anthrax model assessed as survival rate at 30 mg/kg, ip every 48 hrs for 14 days treated 24 hrs postinfection; type: functional; conditions: route intraperitoneal
Bacillus anthracis [28] = assay: Antimicrobial activity against Bacillus anthracis by broth microdilution method in presence of polysorbate-80; type: functional
Bacillus anthracis [29] = assay: Antimicrobial activity against Bacillus anthracis infected mouse spore inhalation anthrax model assessed as bacterial load per gram of lung tissue at 0.3 mg/kg, ip every 48 hrs for 14 days treated 24 hrs postinfection; type: functional; conditions: route intraperitoneal
Bacillus anthracis [30] = assay: Antimicrobial activity against Bacillus anthracis infected mouse spore inhalation anthrax model assessed as survival rate at 15 mg/kg, iv administered as single dose treated 24 hrs postinfection; type: functional
Bacillus anthracis [31] = assay: Antimicrobial activity against Bacillus anthracis infected mouse spore inhalation anthrax model assessed as survival rate at 0.1 mg/kg, ip every 48 hrs for 14 days treated 24 hrs postinfection; type: functional; conditions: route intraperitoneal
Mus musculus [32] = assay: fAUC (0.25 to 72 hrs) in Bacillus anthracis infected mouse spore inhalation anthrax model at 32 mg/kg, iv administered as single dose; type: ADME, organism-based; design: dose 32 mg/kg, route intravenous; conditions: in vivo
Bacillus anthracis [33] = assay: Antimicrobial activity against Bacillus anthracis infected mouse spore inhalation anthrax model assessed as bacterial load per gram of lung tissue at 3 mg/kg, ip every 48 hrs for 14 days treated 24 hrs postinfection; type: functional; conditions: route intraperitoneal
Bacillus anthracis [34] = assay: Antimicrobial activity against Bacillus anthracis infected mouse spore inhalation anthrax model assessed as survival rate at 3 mg/kg, ip every 48 hrs for 14 days treated 24 hrs postinfection; type: functional; conditions: route intraperitoneal
Bacillus anthracis [35] = assay: Antimicrobial activity against Bacillus anthracis infected mouse spore inhalation anthrax model assessed as bacterial load per gram of lung tissue at 50 mg/kg, iv administered as single dose treated 24 hrs postinfection; type: functional
Bacillus anthracis [36] = assay: Antimicrobial activity against Bacillus anthracis infected mouse spore inhalation anthrax model assessed as bacterial load per gram of lung tissue at 50 mg/kg, iv administered as single dose treated 24 hrs before infection; type: functional
Bacillus anthracis [37] = assay: Ratio of MIC90 for Bacillus anthracis in presence of polysorbate-80 to MIC90 for Bacillus anthracis; type: functional
Bacillus anthracis [38] = assay: Antimicrobial activity against Bacillus anthracis infected mouse spore inhalation anthrax model assessed as survival rate at 1 mg/kg, ip every 48 hrs for 14 days treated 24 hrs postinfection; type: functional; conditions: route intraperitoneal
Bacillus anthracis [39] = assay: Antimicrobial activity against Bacillus anthracis infected mouse spore inhalation anthrax model assessed as survival rate at 10 mg/kg, ip every 48 hrs for 14 days treated 36 hrs postinfection; type: functional; conditions: route intraperitoneal
Bacillus anthracis [40] = assay: Antimicrobial activity against Bacillus anthracis infected mouse spore inhalation anthrax model assessed as bacterial load per gram of lung tissue at 50 mg/kg, iv administered as single dose treated 7 days before infection; type: functional
Bacillus anthracis [41] = assay: Antimicrobial activity against Bacillus anthracis infected mouse spore inhalation anthrax model assessed as survival rate at 0.1 mg/kg, ip every 48 hrs for 14 days treated 24 hrs postinfection measured on day 3; type: functional; conditions: route intraperitoneal
Bacillus anthracis [42] = assay: Antimicrobial activity against Bacillus anthracis infected mouse spore inhalation anthrax model assessed as survival rate at 10 mg/kg, ip every 48 hrs for 14 days treated 24 hrs postinfection; type: functional; conditions: route intraperitoneal
Bacillus anthracis [43] = assay: Antimicrobial activity against Bacillus anthracis infected mouse spore inhalation anthrax model assessed as bacterial load per gram of lung tissue at 30 mg/kg, ip every 48 hrs for 14 days treated 24 hrs postinfection; type: functional; conditions: route intraperitoneal
Bacillus anthracis [44] = assay: Antimicrobial activity against Bacillus anthracis infected mouse spore inhalation anthrax model assessed as survival rate at 0.3 mg/kg, ip every 48 hrs for 14 days treated 24 hrs postinfection; type: functional; conditions: route intraperitoneal
Bacillus anthracis [45] = assay: Antimicrobial activity against Bacillus anthracis infected mouse spore inhalation anthrax model assessed as bacterial load per gram of lung tissue at 50 mg/kg, iv administered as single dose treated 42 hrs postinfection; type: functional
Bacillus anthracis [46] = assay: Antimicrobial activity against Bacillus anthracis infected mouse spore inhalation anthrax model assessed as survival rate at 50 mg/kg, iv administered as single dose treated 7 days before infection measured on 33 days postinfection; type: functional
Bacillus anthracis [47] = assay: Antimicrobial activity against Bacillus anthracis Ames by broth microdilution method in presence of polysorbate-80; type: functional
Bacillus anthracis [48] = assay: Antimicrobial activity against Bacillus anthracis infected mouse spore inhalation anthrax model assessed as survival rate at 50 mg/kg, iv administered as single dose treated 24 hrs before infection measured on 33 days postinfection; type: functional
Bacillus anthracis [49] = assay: Antimicrobial activity against Bacillus anthracis infected mouse spore inhalation anthrax model assessed as survival rate at 10 mg/kg, ip every 48 hrs for 14 days treated 48 hrs postinfection; type: functional; conditions: route intraperitoneal
Bacillus anthracis [50] = assay: Antimicrobial activity against Bacillus anthracis infected mouse spore inhalation anthrax model assessed as survival rate at 5 mg/kg, iv administered as single dose treated 24 hrs postinfection; type: functional
Bacillus anthracis [51] = assay: Antimicrobial activity against Bacillus anthracis infected mouse spore inhalation anthrax model assessed as bacterial load per gram of lung tissue at 5 mg/kg, iv administered as single dose treated 24 hrs postinfection; type: functional
Bacillus anthracis [52] = assay: Antimicrobial activity against Bacillus anthracis infected mouse spore inhalation anthrax model; type: functional; conditions: inhaled or nasal

O=C(O)c1cn(C2CC2)c2cc(N3CCNCC3)c(F)cc2c1=O [CIPROFLOXACIN]
log10cfu (Bacillus anthracis [1]): 2880 | survival at 30 mg/kg (Bacillus anthracis [2]): 70% | survival at 30 mg/kg (Bacillus anthracis [3]): 90% | survival at 30 mg/kg (Bacillus anthracis [4]): 80% | MIC (Bacillus cereus [5]): 0.5 µg/mL (≈ 1.51 µM) | Ratio (Bacillus cereus [6]): 4 | survival at 30 mg/kg (Bacillus anthracis [7]): 0% | survival at 30 mg/kg (Bacillus anthracis [8]): 0% | log10cfu (Bacillus anthracis [9]): 3080 | MIC (Bacillus cereus [10]): 0.12 µg/mL (≈ 0.362 µM) | log10cfu (Bacillus anthracis [11]): 1090

CN[C@H](CC(C)C)C(=O)N[C@H]1C(=O)N[C@@H](CC(N)=O)C(=O)N[C@H]2C(=O)N[C@H]3C(=O)N[C@H](C(=O)N[C@H](C(=O)O)c4cc(O)cc(O)c4-c4cc3ccc4O)[C@H](O[C@H]3C[C@](C)(N)[C@@H](O)[C@H](C)O3)c3ccc(c(Cl)c3)Oc3cc2cc(c3O[C@@H]2O[C@H](CO)[C@@H](O)[C@H](O)[C@H]2O[C@H]2C[C@](C)(NCc3ccc(-c4ccc(Cl)cc4)cc3)[C@@H](O)[C@H](C)O2)Oc2ccc(cc2Cl)[C@H]1O [ORITAVANCIN]
log10cfu (Bacillus anthracis [12]): 29500 | log10cfu (Bacillus anthracis [13]): 35000 | fAUC (Mus musculus [14]): 1900 ng·h/mL | log10cfu (Bacillus anthracis [15]): 1680 | survival at 50 mg/kg (Bacillus anthracis [16]): 100% | survival at 50 mg/kg (Bacillus anthracis [17]): 100% | fAUC (Mus musculus [18]): 54000 ng·h/mL | log10cfu (Bacillus anthracis [19]): 2520 | survival at 50 mg/kg (Bacillus anthracis [20]): 20% | survival at 50 mg/kg (Bacillus anthracis [21]): 55% | Cmax_unbound (Mus musculus [22]): 17000 ng/mL | MIC (Bacillus cereus [5]): 0.008 µg/mL (≈ 0.00446 µM) | log10cfu (Bacillus anthracis [23]): 20300 | Cmax_unbound (Mus musculus [24]): 6100 ng/mL | Ratio (Bacillus cereus [6]): 1 | log10cfu (Bacillus anthracis [25]): 51000 | log10cfu (Bacillus anthracis [26]): 65000 | survival at 30 mg/kg (Bacillus anthracis [27]): 100% | MIC90 (Bacillus anthracis [28]): 0.12 µg/mL | log10cfu (Bacillus anthracis [29]): 28000 | survival at 15 mg/kg (Bacillus anthracis [30]): 70% | survival at 0.1 mg/kg (Bacillus anthracis [31]): 0% | fAUC (Mus musculus [32]): 61000 ng·h/mL | log10cfu (Bacillus anthracis [33]): 36800 | survival at 3 mg/kg (Bacillus anthracis [34]): 100% | log10cfu (Bacillus anthracis [35]): 36100 | log10cfu (Bacillus anthracis [36]): 1980 | MIC (Bacillus cereus [10]): 0.004 µg/mL (≈ 0.00223 µM) | Ratio (Bacillus anthracis [37]): 16 | survival at 1 mg/kg (Bacillus anthracis [38]): 50% | survival at 10 mg/kg (Bacillus anthracis [39]): 90% | log10cfu (Bacillus anthracis [40]): 63000 | Activity (Bacillus anthracis [41]): 100% | survival at 10 mg/kg (Bacillus anthracis [42]): 100% | log10cfu (Bacillus anthracis [43]): 18200 | survival at 0.3 mg/kg (Bacillus anthracis [44]): 30% | log10cfu (Bacillus anthracis [45]): 740 | survival at 50 mg/kg (Bacillus anthracis [46]): 90% | MIC (Bacillus anthracis [47]): 0.015 µg/mL | survival at 50 mg/kg (Bacillus anthracis [48]): 100% | survival at 10 mg/kg (Bacillus anthracis [49]): 50% | survival at 5 mg/kg (Bacillus anthracis [50]): 40% | log10cfu (Bacillus anthracis [51]): 35000 | ED50 (Bacillus anthracis [52]): 1.2 mg/kg
